Laboratory results published in ChEMBL document CHEMBL1157578, “Design, synthesis, and biological evaluation of novel water-soluble triptolide derivatives: Antineoplastic activity against imatinib-resistant CML cells bearing T315I mutant Bcr-Abl” (Bioorg Med Chem, 2010).
Activity calls are given as the source filed them. No cut-off for these calls is given here.

Assays:
[1] = Cytotoxicity against human KBM5 cells harboring wild type Bcr-Abl after 72 hrs by MTS assay; assay type: functional, cell-based; conditions: KBM5, 72 h
Outline: (§1)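 KBM5 (wild-type p210 Bcr-Abl) or KBM5-T315I cells in IMDM + 10% heat-inactivated FCS. The T315I subline was kept in 1 µM imatinib, removed 2–3 days before assay. Cells incubated 72 h with increasing concentrations. Viability by MTS at 490 nm, as percent of control; IC50 from dose–response curves.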

KBM5 [2] = experiment: Cytotoxicity against human KBM5 cells harboring wild type Bcr-Abl at 0.001 to 17 uM after 72 hrs by MTS assay; assay type: functional, cell-based; outline: as §1
KBM5 [3] = experiment: Cytotoxicity against imatinib-resistant human KBM5 cells harboring Bcr-Abl T315I mutant at 0.001 to 17 uM after 72 hrs by MTS assay; assay type: functional, cell-based; outline: as §1
[4] = Cytotoxicity against imatinib-resistant human KBM5 cells harboring Bcr-Abl T315I mutant after 72 hrs by MTS assay; assay type: functional, cell-based; conditions: KBM5, 72 h; outline: as §1
[5] = Cytotoxicity against NHFB after 72 hrs by MTS assay; set-up: species or system Homo sapiens
Outline: (§2)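 MEF and NHFB fibroblasts cultured in DMEM + 10% FCS. Exposed to increasing concentrations for 72 h. Viability by MTS reagent, optical density at 490 nm.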

DU-145 = experiment: Inhibition of RNA polymerase 2 in human DU145 cells assessed as decrease in polymerase 2 phosphorylation at 50 to 100 nM after 18 hrs by Western blot analysis; assay type: cell-based
[6] = Cytotoxicity against imatinib-resistant mouse 32D cells harboring Bcr-Abl T315I mutant after 72 hrs by MTS assay; assay type: functional, cell-based
Outline: (§3)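 32D myeloid cells stably expressing wild-type or T315I Bcr-Abl, maintained in RPMI 1640 + 10% FBS. Treated with increasing concentrations for 72 h. Viability by MTS, optical density at 490 nm.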

KBM5 [7] = experiment: Induction of apoptosis in human KBM5 cells harboring wild type Bcr-Abl assessed as PARP cleavage at 50 to 100 uM after 18 hrs by Western blot analysis; assay type: functional, cell-based
HeLa = experiment: Inhibition of RNA polymerase 2 in human HeLa cells assessed as decrease in polymerase 2 phosphorylation at 50 to 100 nM after 18 hrs by Western blot analysis; assay type: cell-based
KBM5 [8] = experiment: Inhibition of RNA polymerase 2 in human KBM5 cells harboring wild type Bcr-Abl assessed as decrease in polymerase 2 phosphorylation after 18 hrs by Western blot analysis; assay type: cell-based
Outline: (§4)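 Cells exposed for 18 h at the indicated concentrations. Whole-cell lysates made in RIPA buffer with phosphatase and protease inhibitors. Western blot for Bcr-Abl (c-Abl C-19), phospho-c-Abl Y245, phospho-RNA polymerase II, PARP, and actin as loading control.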

MEF = experiment: Cytotoxicity against MEF after 72 hrs by MTS assay; assay type: cell-based; conditions: Mus musculus; outline: as §2
[9] = Downregulation of Bcr-Abl mRNA level in human KBM5 cells harboring Bcr-Abl T315I mutant at 50 to 100 nM after 18 hrs by semi-quantitative RT-PCR analysis; assay type: functional, cell-based
Outline: (§5)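 KBM5 and KBM5-T315I cells exposed to 50 or 100 nM, or control medium, for 18 h. Bcr-Abl and GAPDH mRNA measured by semi-quantitative RT-PCR; products run on 1% agarose and stained with ethidium bromide.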

[10] = Downregulation of Bcr-Abl protein level in human KBM5 cells harboring wild type Bcr-Abl after 18 hrs by Western blot analysis; assay type: functional, cell-based; outline: as §4
[11] = Aqueous solubility in water; assay type: physicochemical; conditions: buffer
[12] = Downregulation of Bcr-Abl protein level in mouse 32D cells harboring Bcr-Abl T315I mutant after 18 hrs by Western blot analysis; assay type: functional, cell-based; outline: as §4
KBM5 [13] = experiment: Induction of apoptosis in human KBM5 cells harboring Bcr-Abl T315I mutant assessed as PARP cleavage at 50 to 100 uM after 18 hrs by Western blot analysis; assay type: functional, cell-based
[14] = Downregulation of Bcr-Abl mRNA level in human KBM5 cells harboring wild type Bcr-Abl at 50 to 100 nM after 18 hrs by semi-quantitative RT-PCR analysis; assay type: functional, cell-based; outline: as §5
[15] = Downregulation of Bcr-Abl protein level in mouse 32D cells harboring wild type Bcr-Abl after 18 hrs by Western blot analysis; assay type: functional, cell-based; outline: as §4
[16] = Cytotoxicity against mouse 32D cells harboring wild type Bcr-Abl after 72 hrs by MTS assay; assay type: functional, cell-based; outline: as §3
KBM5 [17] = experiment: Inhibition of RNA polymerase 2 in human KBM5 cells harboring Bcr-Abl T315I mutant assessed as decrease in polymerase 2 phosphorylation after 18 hrs by Western blot analysis; assay type: cell-based; outline: as §4
HCT-116 = experiment: Inhibition of RNA polymerase 2 in human HCT116 cells assessed as decrease in polymerase 2 phosphorylation at 50 to 100 nM after 18 hrs by Western blot analysis; assay type: cell-based
[18] = Downregulation of Bcr-Abl protein level in human KBM5 cells harboring Bcr-Abl T315I mutant after 18 hrs by Western blot analysis; assay type: functional, cell-based; outline: as §4

Row | Structure (SMILES) | IC50 [1] | Activity (KBM5 [2]) | Activity (KBM5 [3]) | IC50 [4] | solubility [11] | also measured
1 | CC(C)[C@]12O[C@H]1[C@@H]1O[C@@]13[C@H]1CCC4=C(COC4=O)[C@@H]1C[C@@H]1O[C@@]13[C@@H]2OC(=O)CNc1ccc(Cl)cc1 | 5.02 µM | inactive | inactive | 0.734 µM | – | –
2 | CC(C)[C@]12O[C@H]1[C@@H]1O[C@@]13[C@H]1CCC4=C(COC4=O)[C@@H]1C[C@@H]1O[C@@]13[C@@H]2OC(=O)CCl | – | Active | Active | – | – | –
3 | CC(C)[C@]12O[C@H]1[C@@H]1O[C@@]13[C@H]1CCC4=C(COC4=O)[C@@H]1C[C@@H]1O[C@@]13[C@@H]2OC(=O)CNCCO | 0.0182 µM | Active | Active | 0.0197 µM | Soluble | IC50 [5]: 10 µM; inhibition (DU-145): Active; IC50 [6]: 0.074 µM; Activity (KBM5 [7]): Active; inhibition (HeLa): Active; inhibition (KBM5 [8]): Dose-dependent effect; IC50 (MEF): 10.4 µM; Activity [9]: Active; Activity [10]: Dose-dependent effect; Activity [12]: Dose-dependent effect; Activity (KBM5 [13]): Active; Activity [14]: Active; Activity [15]: Dose-dependent effect; IC50 [16]: 0.061 µM; inhibition (KBM5 [17]): Dose-dependent effect; inhibition (HCT-116): Active; Activity [18]: Dose-dependent effect
4 | CC(C)[C@]12O[C@H]1[C@@H]1O[C@@]13[C@H]1CCC4=C(COC4=O)[C@@H]1C[C@@H]1O[C@@]13[C@@H]2OC(=O)CNc1nccc(-c2cccnc2)n1 | 0.297 µM | Active | Active | 0.214 µM | Soluble | –
5 | CC(C)[C@]12O[C@H]1[C@@H]1O[C@@]13[C@H]1CCC4=C(COC4=O)[C@@H]1C[C@@H]1O[C@@]13[C@@H]2OC(=O)CN | 0.0192 µM | – | – | 0.0117 µM | – | IC50 [5]: 11.4 µM; IC50 [6]: 0.044 µM; IC50 (MEF): 11.1 µM; IC50 [16]: 0.05 µM
6 | CCN(CC)CC(=O)O[C@@H]1[C@@]2(C(C)C)O[C@H]2[C@@H]2O[C@@]23[C@H]2CCC4=C(COC4=O)[C@@H]2C[C@@H]2O[C@]213 | 0.078 µM | Active | Active | – | Soluble | –
7 | CC(C)[C@]12O[C@H]1[C@@H]1O[C@@]13[C@H]1CCC4=C(COC4=O)[C@@H]1C[C@@H]1O[C@@]13[C@@H]2OC(=O)CN(CCO)CCO | 2.8 µM | inactive | inactive | 1.55 µM | – | –
8 | CC(C)[C@]12O[C@H]1[C@@H]1O[C@]13[C@]1(O[C@H]1C[C@H]1C4=C(CC[C@@]13C)C(=O)OC4)[C@@H]2O [TRIPTOLIDE] | 0.0103 µM | Active | Active | 0.0083 µM | Insoluble | IC50 [5]: 8.8 µM; IC50 [6]: 0.034 µM; IC50 (MEF): 9.2 µM; IC50 [16]: 0.032 µM
9 | CC(C)[C@]12O[C@H]1[C@@H]1O[C@@]13[C@H]1CCC4=C(COC4=O)[C@@H]1C[C@@H]1O[C@@]13[C@@H]2OC(=O)CNCCN | 0.774 µM | Active | Active | 0.95 µM | Soluble | –
10 | CCCCCCCCCCCCNCC(=O)O[C@@H]1[C@@]2(C(C)C)O[C@H]2[C@@H]2O[C@@]23[C@H]2CCC4=C(COC4=O)[C@@H]2C[C@@H]2O[C@]213 | 5.42 µM | inactive | inactive | 1.04 µM | – | –
11 | COC(=O)[C@H](C)NCC(=O)O[C@@H]1[C@@]2(C(C)C)O[C@H]2[C@@H]2O[C@@]23[C@H]2CCC4=C(COC4=O)[C@@H]2C[C@@H]2O[C@]213 | 0.0186 µM | Active | Active | 0.0142 µM | Soluble | –
12 | CNCC(=O)O[C@@H]1[C@@]2(C(C)C)O[C@H]2[C@@H]2O[C@@]23[C@H]2CCC4=C(COC4=O)[C@@H]2C[C@@H]2O[C@]213 | 0.348 µM | Active | Active | 0.308 µM | Soluble | –
13 | CC(C)[C@]12O[C@H]1[C@@H]1O[C@@]13[C@H]1CCC4=C(COC4=O)[C@@H]1C[C@@H]1O[C@@]13[C@@H]2OC(=O)CN1CCNCC1 | 0.496 µM | Active | Active | 0.548 µM | Soluble | –
